Source: ChEMBL document CHEMBL2331187, “Efficient synthesis of 3H,3'H-spiro[benzofuran-2,1'-isobenzofuran]-3,3'-dione as novel skeletons specifically for influenza virus type B inhibition” (Eur J Med Chem, 2013)

Columns and labels:
Human alphaherpesvirus 2 = test: Antiviral activity against Herpes simplex virus 2 MS infected in Vero cells assessed as inhibition of virus-induced cytopathogenicity by MTT assay; format: functional, organism-based; conditions: Human alphaherpesvirus 2, MS
Procedure, shortened: (§1)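 MTT-based CPE assay in Vero cells with HSV-1 strain F or HSV-2 strain MS. CC50 is the concentration that reduces viability of uninfected Vero cells by 50%. EC50 is the concentration that improves viability of HSV-infected cells by 50%.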

Human alphaherpesvirus 1 = test: Antiviral activity against Herpes simplex virus 1 F infected in Vero cells assessed as inhibition of virus-induced cytopathogenicity by MTT assay; format: functional, organism-based; conditions: Human alphaherpesvirus 1, strain F; procedure, shortened: as §1
[1] = Cytotoxicity against african green monkey Vero cells by MTT assay; format: cell-based; conditions: chlorocebus sabaeus; procedure, shortened: as §1
[2] = Selectivity ratio of CC50 for MDCK cells to EC50 for Influenza B virus (B/Brisbane/60/2008); format: ADME, cell-based; conditions: dog, read-out: Ratio CC50/EC50
Procedure, shortened: (§2)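 Confluent MDCK monolayers were mock-infected or infected with about 50-100 PFU of influenza virus per well. At read-out the medium was removed and cells were stained with fluorescein diacetate in PBS for 20 min at 35 °C. Fluorescence was read at ex 485/em 538 nm. CC50 and EC50 were derived from the fluorescence, and the selectivity index was taken as CC50/EC50.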

[3] = Selectivity ratio of CC50 for MDCK cells to EC50 for Influenza B virus (B/Lee/40); format: ADME, cell-based; conditions: dog, read-out: Ratio CC50/EC50; procedure, shortened: as §2
[4] = Selectivity ratio of CC50 for MDCK cells to EC50 for Influenza B virus (B/Taiwan/2/62); format: ADME, cell-based; conditions: dog, read-out: Ratio CC50/EC50; procedure, shortened: as §2
[5] = Selectivity ratio of CC50 for MDCK cells to EC50 for Influenza B virus (B/Panama/45/1990); format: ADME, cell-based; conditions: dog, read-out: Ratio CC50/EC50; procedure, shortened: as §2
Influenza B virus [6] = test: Antiviral activity against Influenza B virus (B/Brisbane/60/2008) infected in MDCK cells assessed as inhibition of virus-induced cytopathogenicity at 1 hr post-infection measured after 3 days by fluorescein-diacetate based fluorimetric analysis; format: functional, cell-based; conditions: B/Brisbane/60/2008, MDCK; procedure, shortened: as §2
Influenza B virus [7] = test: Antiviral activity against Influenza B virus (B/Lee/40) infected in MDCK cells assessed as inhibition of virus-induced cytopathogenicity at 1 hr post-infection measured after 3 days by fluorescein-diacetate based fluorimetric analysis; format: functional, organism-based; conditions: B/Lee/1940, MDCK; procedure, shortened: as §2
Influenza B virus [8] = test: Antiviral activity against Influenza B virus (B/Taiwan/2/62) infected in MDCK cells assessed as inhibition of virus-induced cytopathogenicity at 1 hr post-infection measured after 3 days by fluorescein-diacetate based fluorimetric analysis; format: functional, organism-based; procedure, shortened: as §2
Influenza B virus [9] = test: Antiviral activity against Influenza B virus (B/Panama/45/1990) infected in MDCK cells assessed as inhibition of virus-induced cytopathogenicity at 1 hr post-infection measured after 3 days by fluorescein-diacetate based fluorimetric analysis; format: functional, cell-based; conditions: B/Panama/45/1990, MDCK; procedure, shortened: as §2
Influenza A virus = test: Antiviral activity against Influenza A virus (A/Taiwan/1/1986(H1N1)) infected in MDCK cells assessed as inhibition of virus-induced cytopathogenicity at 1 hr post-infection measured after 3 days by fluorescein-diacetate based fluorimetric analysis; format: functional, organism-based; procedure, shortened: as §2
[10] = Cytotoxicity against MDCK cells after 3 days by fluorescein diacetate-based fluorimetric analysis; format: cell-based, Canis lupus familiaris; conditions: dog; procedure, shortened: as §2
[11] = test system: Human immunodeficiency virus 2; test: Antiviral activity against Human immunodeficiency virus 2 ROD infected in MT4 cells assessed as inhibition of virus-induced cytopathogenicity by MTT assay; format: functional, organism-based; conditions: Human immunodeficiency virus 2, ISOLATE ROD
Procedure, shortened: (§3)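 MTT-based CPE assay in MT4 cells. CC50 is the concentration that reduces viability of uninfected MT4 cells by 50%. EC50 is the concentration that improves viability of HIV-infected cells by 50%.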

[12] = Cytotoxicity against human MT4 cells by MTT assay; format: cell-based; procedure, shortened: as §3
[13] = test system: Human immunodeficiency virus 1; test: Antiviral activity against Human immunodeficiency virus 1 3B infected in MT4 cells assessed as inhibition of virus-induced cytopathogenicity by MTT assay; format: functional, organism-based; procedure, shortened: as §3
MDCK = test: Cytotoxicity against MDCK cells assessed as cell death at 500 uM after 3 days by fluorescein diacetate-based fluorimetric analysis; design: species or system Canis lupus familiaris; conditions: dog, 72 h

Structure (SMILES) | EC50 (Influenza B virus [6]) | EC50 (Influenza B virus [7]) | EC50 (Influenza B virus [8]) | EC50 (Influenza B virus [9]) | EC50 (Influenza A virus) | CC50 at 72 h [10] | other results
Cc1cc2c(cc1C)C(=O)C1(OC(=O)c3ccccc31)O2 (stereo not drawn) | 4.8 µM | 16.1 µM | 3.6 µM | 3 µM | 23.4 µM | > 500 µM | EC50 (Human alphaherpesvirus 2): > 312 µM; EC50 (Human alphaherpesvirus 1): > 312 µM; CC50 [1]: 312 µM; selectivity ratio [2]: 30; selectivity ratio [3]: 30; selectivity ratio [4]: 30; selectivity ratio [5]: > 15; EC50 [11]: > 158 µM; CC50 [12]: 158 µM; EC50 [13]: > 158 µM
NC12CC3CC(CC(C3)C1)C2 [AMANTADINE] | > 100 µM | > 100 µM | > 100 µM | > 100 µM | 0.6 µM | > 100 µM | –
Cc1ccc2c(c1)OC1(OC(=O)c3ccccc31)C2=O (stereo not drawn) | 46.9 µM | 59.9 µM | 31.2 µM | 25.7 µM | 27.8 µM | 376 µM | –
O=C1OC2(Oc3c(Cl)ccc(Cl)c3C2=O)c2ccccc21 (stereo not drawn) | – | – | – | 18.4 µM | 25.5 µM | 86 µM | –
O=C1OC2(Oc3cc4c(cc3C2=O)CCC4)c2ccccc21 (stereo not drawn) | 4.8 µM | 10.6 µM | 5.7 µM | 2.1 µM | 9.8 µM | 80.4 µM | –
Cc1cccc2c1OC1(OC(=O)c3ccccc31)C2=O (stereo not drawn) | 104 µM | 199 µM | 53 µM | 24.7 µM | 83.2 µM | > 500 µM | –
Cc1cc(C)c2c(c1)OC1(OC(=O)c3ccccc31)C2=O (stereo not drawn) | > 500 µM | > 500 µM | > 500 µM | > 500 µM | 11.4 µM | > 500 µM | –
O=C1OC2(Oc3c(Cl)cccc3C2=O)c2ccccc21 (stereo not drawn) | 96.3 µM | 227 µM | 61.4 µM | 21.7 µM | 174 µM | > 500 µM | –
O=C1OC2(Oc3c(cccc3-c3ccccc3)C2=O)c2ccccc21 (stereo not drawn) | 11.2 µM | 12.2 µM | 8.3 µM | 4.3 µM | 12.9 µM | 29.2 µM | selectivity ratio [5]: < 5
O=C1OC2(Oc3ccc(Cl)cc3C2=O)c2ccccc21 (stereo not drawn) | 28.6 µM | 38.8 µM | 21.7 µM | 7.8 µM | 25.2 µM | 153 µM | –
CCc1ccc2c(c1)OC1(OC(=O)c3ccccc31)C2=O (stereo not drawn) | 32.2 µM | 34.4 µM | 12.1 µM | 11.2 µM | 34.6 µM | 103 µM | –
Cc1cc2c(cc1C)C1(OC2=O)Oc2cc(C(C)C)ccc2C1=O (stereo not drawn) | – | – | – | > 500 µM | 321 µM | > 500 µM | –
Nc1ccc2c(c1)OC1(OC(=O)c3ccccc31)C2=O (stereo not drawn) | – | – | – | 27.4 µM | 49 µM | 305 µM | –
O=C1OC2(Oc3cc(Cl)ccc3C2=O)c2ccccc21 (stereo not drawn) | – | – | – | > 500 µM | > 500 µM | > 500 µM | –
Nc1nc2c(ncn2COCCO)c(=O)[nH]1 [ACYCLOVIR] | – | – | – | – | – | – | EC50 (Human alphaherpesvirus 2): 58.6 µM; EC50 (Human alphaherpesvirus 1): 1.7 µM; CC50 [1]: > 50 µM
O=C1OC2(Oc3cc4ccccc4cc3C2=O)c2ccccc21 (stereo not drawn) | 132 µM | 159 µM | 39.4 µM | 96.1 µM | 206 µM | > 500 µM | –
CC(C)c1ccc2c(c1)OC1(OC(=O)c3ccccc31)C2=O (stereo not drawn) | – | – | – | 44.9 µM | 148 µM | 314 µM | –
Nc1ccn([C@H]2CC[C@@H](CO)O2)c(=O)n1 [ZALCITABINE] | – | – | – | – | – | – | EC50 [11]: 0.4 µM; CC50 [12]: 75.2 µM; EC50 [13]: 0.4 µM

Structure (SMILES) | EC50 (Influenza B virus [6]) | EC50 (Influenza B virus [7]) | EC50 (Influenza B virus [8]) | EC50 (Influenza B virus [9]) | EC50 (Influenza A virus) | CC50 at 72 h [10] | other results
O=C1OC2(Oc3cc(F)ccc3C2=O)c2ccccc21 (stereo not drawn) | – | – | – | 8.2 µM | 100 µM | > 500 µM | Activity (MDCK): > 20%; selectivity ratio [5]: > 15
COc1ccc2c(c1)OC1(OC(=O)c3ccccc31)C2=O (stereo not drawn) | – | – | – | > 500 µM | > 500 µM | > 500 µM | –
COc1cccc2c1OC1(OC(=O)c3ccccc31)C2=O (stereo not drawn) | 81.1 µM | 58.2 µM | 42.3 µM | 23.6 µM | 126 µM | 253 µM | –
O=C1OC2(Oc3ccc(-c4ccccc4)cc3C2=O)c2ccccc21 (stereo not drawn) | 12.1 µM | 14.1 µM | 10.8 µM | 6.6 µM | > 30.3 µM | 30.3 µM | selectivity ratio [5]: < 5
O=C1OC2(Oc3c(ccc4ccccc34)C2=O)c2ccccc21 (stereo not drawn) | – | – | – | < 6.2 µM | < 6.2 µM | 40.4 µM | –
Cc1ccc2c(c1)C(=O)C1(OC(=O)c3ccccc31)O2 (stereo not drawn) | 28 µM | 32.8 µM | 24.8 µM | 7.6 µM | 32.9 µM | 293 µM | –
O=C1OC2(Oc3cc(-c4ccccc4)ccc3C2=O)c2ccccc21 (stereo not drawn) | – | – | – | < 6.2 µM | 7.6 µM | 36.3 µM | selectivity ratio [5]: < 5
Cc1ccc(C)c2c1OC1(OC(=O)c3ccccc31)C2=O (stereo not drawn) | 42.7 µM | > 187 µM | 66.6 µM | > 187 µM | > 187 µM | 187 µM | –
CCCc1ccc2c(c1)C(=O)C1(OC(=O)c3ccccc31)O2 (stereo not drawn) | 27.6 µM | 33.7 µM | 25 µM | 9.8 µM | 30.8 µM | 100 µM | –
CCOC(=O)c1ccc2c(c1)C(=O)C1(OC(=O)c3ccccc31)O2 (stereo not drawn) | – | – | – | > 500 µM | > 500 µM | > 500 µM | –
O=c1[nH]cnc2c1ncn2[C@H]1CC[C@@H](CO)O1 [DIDANOSINE] | – | – | – | – | – | – | EC50 [11]: 34.7 µM; CC50 [12]: > 500 µM; EC50 [13]: 7.8 µM
NC(=O)c1nc(F)cnc1O [FAVIPIRAVIR] | 1.32 µM | 1.93 µM | 2.84 µM | 1.94 µM | 6.95 µM | > 100 µM | –
CCc1ccc2c(c1)C(=O)C1(OC(=O)c3ccccc31)O2 (stereo not drawn) | 25.4 µM | 31.2 µM | 9.3 µM | 7.5 µM | 28.1 µM | 112 µM | –
Cc1cc2c(c(C)c1C)C(=O)C1(OC(=O)c3ccccc31)O2 (stereo not drawn) | 103 µM | 254 µM | 23.2 µM | 11 µM | > 500 µM | > 500 µM | –
Cc1ccc2c(c1C)OC1(OC(=O)c3ccccc31)C2=O (stereo not drawn) | 23.5 µM | 32 µM | 28.9 µM | 9.9 µM | 7.1 µM | 370 µM | –
COc1cc2c(cc1OC)C1(OC2=O)Oc2cc(C(C)C)ccc2C1=O (stereo not drawn) | – | – | – | 33.3 µM | > 500 µM | > 500 µM | Activity (MDCK): 47%; selectivity ratio [5]: > 15
O=C1OC2(Oc3ccccc3C2=O)c2ccccc21 (stereo not drawn) | – | – | – | 88.1 µM | > 500 µM | > 500 µM | selectivity ratio [5]: 20
